In ChEMBL document CHEMBL1250515, “4-(3-Halo/amino-4,5-dimethoxyphenyl)-5-aryloxazoles and -N-methylimidazoles that are cytotoxic against combretastatin A resistant tumor cells and vascular disrupting in a cisplatin resistant germ cell tumor model” (J Med Chem, 2010):
Calls of active or inactive are those of the source. The calls are words filed in the database; no cut-off is given here.

Tests used:
[1] = Cytotoxicity against human 518A2 cells after 72 hrs by MTT assay; assay type: functional, cell-based; conditions: 518A2, 72 h
Summary of the method: (§1)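 MTT read-out. HL-60 seeded at 5 × 10⁵/mL and adherent lines at 5 × 10⁴/mL, precultured 24 h, then exposed to compounds for 72 h at 37 °C, 5% CO₂. MTT final 0.05% (HL-60, 518A2) or 0.1% (others), 2 h. Formazan dissolved in SDS/DMSO/acetic acid; A570 minus A630. Quadruplicates; viability relative to controls; IC50 from four-parameter Hill fit.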

HL-60 [2] = assay: Cytotoxicity against human HL60 cells after 72 hrs by MTT assay; assay type: functional, cell-based; conditions: HL-60, 72 h; summary of the method: as §1
HT-29 = assay: Cytotoxicity against human HT-29 cells after 72 hrs by MTT assay; assay type: functional, cell-based; conditions: HT-29, 72 h; summary of the method: as §1
[3] = Cytotoxicity against human vinblastine-resistant KBV1 cells after 72 hrs by MTT assay; assay type: functional, cell-based; conditions: KB-V1, 72 h; summary of the method: as §1
[4] = Cytotoxicity against human multidrug-resistant MCF7/Topo cells after 72 hrs by MTT assay; assay type: functional, cell-based; summary of the method: as §1
[5] = Cytotoxicity against human H12.1 cells after 96 hrs by SRB assay; assay type: functional, cell-based
Summary of the method: (§2)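 Germ cell tumor lines seeded on day 0 at densities ensuring exponential growth, exposed from day 1 to drug at 0.001–10 μM in medium. Surviving cells relative to untreated controls read on day 5 by sulforhodamine B colorimetric assay (96 h exposure). IC50 from four-parameter Hill fit of concentration-response curves.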

[6] = Cytotoxicity against human cisplatin-resistant 1411HP cells after 96 hrs by SRB assay; assay type: functional, cell-based; summary of the method: as §2
[7] = Inhibition of tubulin polymerization by fluorescence-based assay; conditions: TDE = time-dependent effect
Summary of the method: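 Purified tubulin polymerization kit, fluorescence-based; polymerization followed as relative fluorescence units at excitation 360 nm and emission 465 nm. Compounds and reference agents tested at 3 μM. Four to five independent experiments.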

HL-60 [8] = assay: Induction of apoptosis in human HL60 cells at 10 uM after 16 hrs by TUNEL assay; assay type: functional
HL-60 [9] = assay: Induction of apoptosis in human HL60 cells assessed as intact mitochondria at 5 uM after 72 hrs relative to control; assay type: functional
HL-60 [10] = assay: Induction of apoptosis in human HL60 cells assessed as ROS production at 50 uM after 24 hrs by NBT reduction assay relative to control; assay type: functional
518A2 [11] = assay: Induction of apoptosis in human 518A2 cells assessed as ROS production at 50 uM after 24 hrs by NBT reduction assay relative to control; assay type: functional
518A2 [12] = assay: Induction of apoptosis in human 518A2 cells assessed as intact mitochondria at 5 uM after 72 hrs relative to control; assay type: functional
Gallus gallus [13] = organism: Gallus gallus; assay: Antiangiogenic activity in vascular system of fertilized chicken embryo assessed as vessel shrinkage after 24 hrs by CAM assay; assay type: functional, tissue-based
Gallus gallus [14] = organism: Gallus gallus; assay: Antiangiogenic activity in vascular system of fertilized chicken embryo assessed as complete degradation of vascular system after 3 days by CAM assay; assay type: functional, tissue-based
1411HP [15] = assay: Antitumor activity against human 1411HP cells xenografted in mouse assessed as intratumoral hemorrhage at 30 mg/kg, ip after 24 hrs; assay type: functional, organism-based; parameters: dose 30 mg/kg
Summary of the method: (§3)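 Mice carried subcutaneous left-flank xenografts from 10 million 1411HP cells in 150 μL PBS. After 4 weeks, two mice with tumors of ~1 cm³ received a single ip dose of 30 mg/kg. Tumors were inspected for swelling and hemorrhage after 24 h. Body weight was recorded twice weekly, and daily during therapy.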

1411HP [16] = assay: Antitumor activity against human 1411HP cells xenografted in mouse assessed as swelling of tumor at 30 mg/kg, ip after 24 hrs; assay type: functional, organism-based; parameters: dose 30 mg/kg; summary of the method: as §3
1411HP [17] = assay: Antitumor activity against human 1411HP cells xenografted in mouse assessed as tumor regression at 20 mg/kg, ip qd for 2 days; assay type: functional, organism-based; parameters: dose 20 mg/kg
Summary of the method: (§4)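 Subcutaneous flank xenografts were grown from 10 million 1411HP cells in 150 μL PBS. Two mice with tumors of ~2.5 cm³ were dosed ip at 20 mg/kg on 2 consecutive days. Tumor volume was measured by caliper as a² × b × 0.5. Body weight was recorded twice weekly, and daily during therapy.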

1411HP [18] = assay: Antitumor activity against human 1411HP cells xenografted in mouse assessed as slow regrowth of tumor at 20 mg/kg, ip qd for 2 days; assay type: functional, organism-based; parameters: dose 20 mg/kg; summary of the method: as §4
Mus musculus [19] = assay: Toxicity in human 1411HP cells xenografted mouse at 20 mg/kg, ip qd for 2 days; assay type: organism-based; parameters: dose 20 mg/kg, route intraperitoneal; summary of the method: as §4
Mus musculus [20] = assay: Toxicity in human 1411HP cells xenografted mouse at 30 mg/kg, ip; assay type: organism-based; parameters: dose 30 mg/kg, route intraperitoneal; conditions: in vivo; summary of the method: as §3
1411HP [21] = assay: Antitumor activity against human 1411HP cells xenografted in mouse assessed as tumor regression at 20 mg/kg, ip administered on day 16/17 and 35/36; assay type: functional, organism-based; parameters: dose 20 mg/kg
1411HP [22] = assay: Antitumor activity against human 1411HP cells xenografted in mouse assessed as prolonged periods of stabilization at 20 mg/kg, ip administered on day 16/17 and 35/36; assay type: functional, organism-based; parameters: dose 20 mg/kg
Mus musculus [23] = assay: Toxicity in human 1411HP cells xenografted mouse at 20 mg/kg, ip administered on day 16/17 and 35/36; assay type: organism-based; parameters: dose 20 mg/kg, route intraperitoneal; conditions: in vivo
Mus musculus [24] = assay: Toxicity in human 1411HP cells xenografted mouse assessed as body weight change at 20 mg/kg, ip administered on day 16/17 and 35/36; assay type: organism-based; parameters: dose 20 mg/kg, route intraperitoneal; conditions: in vivo
1411HP [25] = assay: Antitumor activity against human 1411HP cells xenografted in mouse assessed as slow regrowth of tumor at 30 mg/kg, ip single dose

Row | Compound | IC50 [1] [nM] | IC50 (HL-60 [2]) [nM] | IC50 (HT-29) [nM] | IC50 [3] [nM] | IC50 [4] [nM] | Activity (HL-60 [9]) [%] | Activity (HL-60 [10]) [%] | Activity (518A2 [11]) [%] | Activity (518A2 [12]) [%] | further results
1 | COc1ccc(-c2c(-c3cc(Cl)c(OC)c(OC)c3)ncn2C)cc1N.Cl.Cl | 62 | 0.2 | 0.06 | 400 | 320 | 65 | 1.8 | 4.4 | 80 | IC50 [5]: 30 nM; IC50 [6]: 60 nM; inhibition [7]: tde; Activity (HL-60 [8]): 60%; Activity (Gallus gallus [13]): Active; Activity (Gallus gallus [14]): Active; Activity (1411HP [15]): Active; Activity (1411HP [16]): Active; Activity (1411HP [17]): Active; Activity (1411HP [18]): Active; Activity (Mus musculus [19]): Non-toxic; Activity (Mus musculus [20]): Non-toxic; Activity (1411HP [21]): Active; Activity (1411HP [22]): Active; Activity (Mus musculus [23]): Non-toxic; Activity (Mus musculus [24]): Non-toxic
2 | COc1ccc(-c2c(-c3cc(Br)c(OC)c(OC)c3)ncn2C)cc1F.Cl | 66 | 9700 | 510 |  |  | 60 | 1.4 | 3.9 | 89 | 
3 | COc1ccc(-c2c(-c3cc(Cl)c(OC)c(OC)c3)ncn2C)cc1F.Cl | 400 | > 10000 | 530 |  |  | 55 | 1.6 | 4.8 | 84 | 
4 | COc1cc(-c2ncn(C)c2-c2ccc3c(Cl)cn(C)c3c2)cc(N)c1OC.Cl | 3100 | 0.04 | 14 | 160 | 3.8 | 60 | 1.6 | 6.4 | 77 | 
5 | COc1ccc(-c2ocnc2-c2cc(N)c(OC)c(OC)c2)cc1N.Cl | 2 | 3.8 | 57 | 0.01 | 1.23 | 62 | 1.5 | 3.5 | 85 | Activity (HL-60 [8]): 60%; Activity (Gallus gallus [13]): inactive; Activity (Gallus gallus [14]): inactive
6 | COc1ccc(-c2c(-c3cc(OC)c(OC)c(OC)c3)ncn2C)cc1N | > 100000 | > 100000 | 64 | 300 | > 10000 | 74 | 2.2 | 1.5 | 87 | 
7 | COc1cc(-c2ncn(C)c2-c2ccc(N(C)C)cc2)cc(Cl)c1OC.Cl | 2300 | 0.02 | 0.2 |  |  | 61 | 2.4 | 6 | 80 | 
8 | COc1cc(-c2ncn(C)c2-c2ccc(N(C)C)cc2)cc(Br)c1OC.Cl | 860 | 0.2 | 4.3 |  |  | 63 | 1.6 | 6.7 | 82 | 
9 | COc1ccc(-c2c(-c3cc(Br)c(OC)c(OC)c3)ncn2C)cc1N.Cl.Cl | 6.4 | 0.1 | 0.02 | 200 | 340 | 66 | 1.5 | 3.8 | 80 | IC50 [5]: 22 nM; IC50 [6]: 54 nM; inhibition [7]: tde; Activity (HL-60 [8]): 60%; Activity (Gallus gallus [13]): inactive; Activity (Gallus gallus [14]): inactive; Activity (1411HP [15]): Active; Activity (1411HP [16]): Active; Activity (1411HP [25]): Active
10 | COc1ccc(/C=C\c2cc(OC)c(OC)c(OC)c2)cc1O [COMBRETASTATIN A4] | 18 | 0.1 | 3600 | 0.4 | 500 |  |  |  |  | 
11 | COc1ccc(-c2c(-c3cc(N)c(OC)c(OC)c3)ncn2C)cc1O.Cl | 2800 | 4600 | > 100000 |  |  | 76 | 1.1 | 1.8 | 94 | 
12 | COc1ccc(-c2c(-c3cc(N)c(OC)c(OC)c3)ncn2C)cc1F.Cl | > 10000 | > 10000 | > 50000 |  |  | 90 | 1.2 | 1.4 | 98 | 
13 | COc1cc(-c2ncoc2-c2ccc(N(C)C)cc2)cc(N)c1OC.Cl | 110 | 0.9 | > 15000 |  |  | 62 | 1.4 | 3.3 | 82 | 
